Data as given in article PMC4475452 (Chemistry & biology, 2015).

Key:
Type in all cases: cell-based
[1] = tested on: BRD3; experiment: BRD3 protein degradation by immunoblot; settings: Supp Figure 3
[2] = tested on: SLC19A1; experiment: SLC19A1 expression by RT-qPCR in Namalwa cells; settings: for Time for SLC19A1 to recover to control treatment level post compound removal: 24 hours treatment (1.0 µM), qPCR
[3] = tested on: BRD2; experiment: BRD2 protein degradation by immunoblot; settings: Supp Figure 3
[4] = tested on: BL cell lines; experiment: Proliferation by CellTiter-Glo assay in BL cell lines; settings: 72 hours; for Effect on proliferation: BL cell lines, CTG assay
How it was run: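 Burkitt lymphoma cells were seeded at 50000 per 100 µl in 96-well plates and given increasing concentrations of test compound. After 72 hours, CellTiter-Glo reagent was added and luminescence was read. Relative growth was calculated against DMSO-treated control cells.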

[5] = tested on: c-MYC; experiment: c-MYC protein level by immunoblot in BL cell lines; settings: for c-MYC level suppression: overnight treatment with increasing doses, BL cells, immunoblot; for c-MYC level upon withdrawal of compound from culture media: 1.0 µM for 24 hours, then removal, Namalwa and Ramos cells; for Time for c-MYC to recover to control level after compound removal: Namalwa cells, 24 hrs treatment (1.0 µM), three washes
[6] = tested on: Ramos cells; experiment: PARP cleavage by immunoblot; settings: 48 hours, 0.1 µM
[7] = tested on: BL cell lines; experiment: Caspase-Glo 3/7 apoptosis induction assay in BL cell lines; settings: 24 hour treatment, four BL cell lines; ARV-825 0.1 µM, JQ1 1.0 µM, OTX015 1.0 µM
How it was run: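 Four Burkitt lymphoma lines (Namalwa, Ramos, CA-46, DAUDI; from ATCC, maintained as instructed) were exposed for 24 hours to test compounds at 0.1 or 1.0 µM. Puromycin served as the apoptosis-induction positive control. Caspase 3/7 activity was read by luminescent Caspase-Glo 3/7 assay following the manufacturer's protocol.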

[8] = biological target: BRD4 (Homo sapiens, UniProt O60885); experiment: BRD4 protein level by immunoblot in BL cell lines

Row | Effect on BRD4 protein level [8] | SMILES | BRD3 degradation [1] | SLC19A1 suppression ([2]; compared with JQ1 and OTX015) | BRD2 degradation [3] | Proliferation suppression in presence of excessive pomalidomide ([4]; ARV-825 0.01 or 0.1 µM with pomalidomide 1.0 or 10.0 µM) | Effect on proliferation [4] | c-MYC level suppression [5] | Apoptosis (PARP cleavage) [6] | Caspases 3/7 activity [7] | Time for SLC19A1 to recover to control treatment level post compound removal [2] [h] | c-MYC level upon withdrawal of compound from culture media [5] | Time for c-MYC to recover to control level after compound removal [5] [h]
1 | – | Cc1sc2c(c1C)C(c1ccc(Cl)cc1)=N[C@@H](CC(=O)Nc1ccc(OCCOCCOCCOCCNc3cccc4c3C(=O)N(C3CCC(=O)NC3=O)C4=O)cc1)c1nnc(C)n1-2 (some centres unmarked) [ARV-825] | can be degraded | suppressed more substantially | can be degraded | rescued the proliferation suppression effect | more pronounced suppression of proliferation than both JQ1 and OTX015 | more pronounced downregulation of c-MYC | significant apoptosis | increased caspases 3/7 activity | – | – | –
2 | – | Cc1sc2c(c1C)C(c1ccc(Cl)cc1)=N[C@@H](CC(=O)OC(C)(C)C)c1nnc(C)n1-2 [JQ1] | – | – | – | – | – | unable to suppress c-MYC levels fully | – | not with high dose of JQ1 and OTX015 | 6 | rapidly restored to normal | 4
3 | – | Cc1sc2c(c1C)C(c1ccc(Cl)cc1)=N[C@@H](CC(=O)Nc1ccc(O)cc1)c1nnc(C)n1-2 [OTX015] | – | – | – | – | – | unable to suppress c-MYC levels fully | – | not with high dose of JQ1 and OTX015 | 6 | rapidly restored to normal | 4
4 | no impact on BRD4 protein levels | Nc1cccc2c1C(=O)N(C1CCC(=O)NC1=O)C2=O (centres unmarked) [pomalidomide] | – | – | – | – | didn’t show any significant effects | – | – | – | – | – | –
